Screens (PubChem)
G6PDH CS: L. mesenteroides G6PDH inhibitors, counter-screen for G6PDH-coupled screening assays, biochemical, Leuconostoc mesenteroides enzyme. glucose-6-phosphate dehydrogenase [Leuconostoc mesenteroides]. Purified L. mesenteroides G6PDH, diaphorase/resazurin coupled fluorescence, 45 min. inhibition, % at 5 µM. hit rate 0.12% among 200,000. AID 1020, 2008; in the data active = inhibition above about 50%
Diaphorase inh: diaphorase inhibitors and chemical oxidizers, primary screen, counter-screen for diaphorase-coupled primary assays, biochemical, uHTS, resorufin fluorescence; diaphorase resazurin-to-resorufin fluorescence, NADH, 16 min; bacterial (C. kluyveri) enzyme, not human; inhibition, % at 20 µM; hit rate 0.69% among 190,000; AID 1217, 2008;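 active = primary screen inhibition at 20 µM above a set limit, cut at about 50% in these data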;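 also: plate controls were DMSO with full reaction for no effect and wells lacking NADH for full effect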
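System: Bacterial diaphorase enzyme (C. kluyveri) | Incubation: 16-min room-temperature incubation before reading | Benchmarks: No-NADH positive control and DMSO neutral control | Measured by: Resorufin fluorescence 544/590 nm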
HKDC1 inh: HKDC1 hexokinase inhibitors, primary screen, biochemical, fluorescence, uHTS. recombinant HKDC1, G6PDH/diaphorase resazurin coupled fluorescence. AID 493160, 2011. hit rate 0.16% among 340,000. Q2TB90. inhibition, % at 20 µM;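 active = inhibition above about 35% when tested at 20 µM, limit read from the data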;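 also: plate controls were DMSO wells with enzyme for no effect and DMSO wells lacking enzyme for full effect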
Target sequence (Q2TB90 whole entry, looked up): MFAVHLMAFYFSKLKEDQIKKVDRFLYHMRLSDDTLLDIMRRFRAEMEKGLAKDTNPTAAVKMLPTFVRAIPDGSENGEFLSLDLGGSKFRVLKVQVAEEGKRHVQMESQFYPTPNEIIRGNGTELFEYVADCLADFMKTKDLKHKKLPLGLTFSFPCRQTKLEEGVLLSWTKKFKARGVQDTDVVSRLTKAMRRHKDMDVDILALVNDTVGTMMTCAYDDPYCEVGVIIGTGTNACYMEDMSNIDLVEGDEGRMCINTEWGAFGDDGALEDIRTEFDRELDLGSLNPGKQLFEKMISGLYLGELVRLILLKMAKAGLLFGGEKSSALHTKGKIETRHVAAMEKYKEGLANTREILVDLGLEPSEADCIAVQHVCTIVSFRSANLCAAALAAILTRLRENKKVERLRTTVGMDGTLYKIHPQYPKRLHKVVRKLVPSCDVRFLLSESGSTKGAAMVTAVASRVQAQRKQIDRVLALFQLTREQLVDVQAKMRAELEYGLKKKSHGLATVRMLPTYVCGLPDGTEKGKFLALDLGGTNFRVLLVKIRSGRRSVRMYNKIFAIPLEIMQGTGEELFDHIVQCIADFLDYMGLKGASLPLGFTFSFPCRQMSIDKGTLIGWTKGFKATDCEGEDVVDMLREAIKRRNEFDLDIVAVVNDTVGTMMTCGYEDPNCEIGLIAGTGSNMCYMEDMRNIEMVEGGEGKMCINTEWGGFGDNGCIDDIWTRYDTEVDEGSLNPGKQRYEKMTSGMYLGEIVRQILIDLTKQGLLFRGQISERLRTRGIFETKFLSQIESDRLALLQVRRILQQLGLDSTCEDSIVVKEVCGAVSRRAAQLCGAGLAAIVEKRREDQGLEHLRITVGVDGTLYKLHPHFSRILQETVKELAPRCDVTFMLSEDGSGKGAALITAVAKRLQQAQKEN
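Test system: HK5 enzyme. Quantity: 5 µg/mL HK5 final. Reagent: glucose and ATP substrates. Schedule: 90 min reaction incubation at room temperature, dark. Technique: resazurin-to-resorufin fluorescence via G6PDH and diaphorase coupling, 525/613 nm. Control set: DMSO wells with and without enzyme mix.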
PfGluPho inh: PfG6PD enzyme inhibitors, primary screen, biochemical, fluorescence intensity, uHTS | AID 504690, 2011 | inhibition, % at 20 µM | glucose-6-phosphate dehydrogenase-6-phosphogluconolactonase (Plasmodium falciparum 3D7) | hit rate 0.78% among 350,000 | PfGluPho enzyme, NADPH resazurin-diaphorase fluorescence;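 active = inhibition reaching at least a set limit at 20 µM in the primary screen, cut at about 59% in these data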;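 also: 0% = DMSO wells with substrate and 100% = DMSO wells lacking glucose-6-phosphate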
PfGluPho conf: PfG6PD inhibitors, hit retest, confirmation, biochemical, fluorescence intensity, single concentration | recombinant PfGluPho, NADPH-diaphorase-resazurin fluorescence | hit rate 34% among 2,400 | AID 504753, 2011 | inhibition, % at 20 µM | shares compounds with PfGluPho inh;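 active = inhibition of at least 50% at 20 µM in any single replicate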;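 also: 0% = DMSO with substrate and 100% = DMSO lacking glucose-6-phosphate substrate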
Diaph ctr 10uM: diaphorase inhibitors and chemical oxidizers, confirmation, counter-screen for P. falciparum G6PD inhibitor project, biochemical, fluorescence intensity, 10 µM NADPH. AID 504862, 2011. hit rate 39% among 820. inhibition, % at 20 µM. shares compounds with PfGluPho inh. diaphorase-coupled resazurin reduction, NADPH 10 uM;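 active = average inhibition reaching 50% or more with the compound at 20 µM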;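 also: resorufin red fluorescence formed as diaphorase reduces resazurin using NADPH; 0% = DMSO with enzyme and 100% = DMSO without enzyme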
Diaphorase 30uM: diaphorase inhibitors and chemical oxidizers, confirmation, counter-screen for P. falciparum G6PD inhibitor project, biochemical, fluorescence intensity, 30 µM NADPH; Diaphorase/resazurin coupled assay, resorufin fluorescence; shares compounds with PfGluPho inh; hit rate 29% among 820; inhibition, % at 20 µM;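 active = inhibition averaging 50% or more, tested at 20 µM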;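 also: 0% = DMSO with enzyme and 100% = DMSO wells lacking diaphorase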
An asterisk follows results filed as active. The list is not random: actives were taken first. Their share in the collection is about 1.3%.

Screening CCOC(=O)C(O)(c1ccc(N(C)C(=O)c2ccc(Cl)c(Cl)c2)cc1)C(F)(F)F (stereo not given) returned G6PDH CS 8.0, Diaphorase inh 21.7, HKDC1 inh 2.2 and PfGluPho inh 14.5.
Clc1ccc(-c2nc3ccc(Cl)cn3c2CN2CCOCC2)cc1 was read as G6PDH CS 10.0, Diaphorase inh -0.1, HKDC1 inh -4.7, PfGluPho inh 60.2* and PfGluPho conf 32.5.
`O=C(c1cc([N+](=O)[O-])ccc1N1CCNCC1)N1CCOCC1` gave G6PDH CS 0.7, Diaphorase inh 7.7, HKDC1 inh -8.8 and PfGluPho inh 7.0.
`O=P(Oc1ccc(-c2ccccc2)cc1)(N1CC1)N1CC1` gave HKDC1 inh -7.0 and PfGluPho inh -4.1.
`CCOC(=O)C(O)(c1ccc(NC(=O)c2ccc(Cl)c(Cl)c2)cc1)C(F)(F)F` (stereo not given) gave HKDC1 inh -0.9, PfGluPho inh 62.4* and PfGluPho conf -27.4.
Screening CNC(=O)Oc1ccc(-c2cn3cc(C)ccc3n2)cc1 returned G6PDH CS -0.9, Diaphorase inh 7.8, HKDC1 inh 16.8, PfGluPho inh 62.2* and PfGluPho conf 47.4.
CCCC(=O)NC1=C(N2CC2)C(=O)C(NC(=O)CCC)=C(N2CC2)C1=O was read as HKDC1 inh 9.9, PfGluPho inh 81.2*, PfGluPho conf 93.5*, Diaph ctr 10uM 84.9* and Diaphorase 30uM 81.5*.
O=C1Nc2ccc(Br)cc2C(c2ccc(Cl)cc2)=NC1O (stereo not given) was read as HKDC1 inh 4.8, PfGluPho inh 99.5*, PfGluPho conf 75.1*, Diaph ctr 10uM 83.3* and Diaphorase 30uM 66.8*.
`COc1cc(O)c(C(=O)O)c(-c2cc(O)c(O)cc2C)c1` gave HKDC1 inh 1.3, PfGluPho inh 104.7*, PfGluPho conf 107.0*, Diaph ctr 10uM 38.0 and Diaphorase 30uM 24.9.
CCCCCCCCn1sccc1=O was read as HKDC1 inh 7.3, PfGluPho inh 91.6*, PfGluPho conf 77.9*, Diaph ctr 10uM -9.2 and Diaphorase 30uM -9.1.
Screening O=C(c1cc(-c2ccc(Cl)cc2)n(-c2ccc(Cl)cc2Cl)n1)N1CCOCC1 returned G6PDH CS 5.3, Diaphorase inh 19.1, HKDC1 inh -2.7, PfGluPho inh 82.4* and PfGluPho conf 25.4.
For COP(=S)(OC)SCn1nnc2ccccc2c1=O the results were HKDC1 inh -1.7 and PfGluPho inh 36.8.
For Cc1nc2c(=O)n(C)c(=O)nc-2n(C)n1 the results were G6PDH CS 67.6*, Diaphorase inh 34.3, HKDC1 inh 17.5, PfGluPho inh 120.2*, PfGluPho conf 109.2*, Diaph ctr 10uM 98.3* and Diaphorase 30uM 102.4*.
CNC(=O)Oc1cccc(-c2cn3cc(Cl)ccc3n2)c1 was read as G6PDH CS -0.4, Diaphorase inh 5.4, HKDC1 inh -6.8, PfGluPho inh 61.2* and PfGluPho conf 17.4.
For O=C1C(=O)N(c2ccccc2)P(=O)(N(CCCl)CCCl)N1c1ccccc1 the results were HKDC1 inh -4.0 and PfGluPho inh 2.2.
For COC(=O)C12CCc3c(ccc4cc(OC)ccc34)C1=CC(=O)C2 (stereo not given) the results were HKDC1 inh 0.1, PfGluPho inh 71.3* and PfGluPho conf 28.1.
CC1([N+](=O)[O-])COP(=O)(Nc2cccc(Br)c2)OC1 (stereo not given) was read as HKDC1 inh 5.5 and PfGluPho inh 9.8.
`CC1(C)CC2CCC(O)C2C(CCO)N1` (stereo not given) gave HKDC1 inh -6.6 and PfGluPho inh 1.6.
Screening CNCC(O)c1cc(OCc2ccccc2)c(OCc2ccccc2)cc1F (stereo not given) returned HKDC1 inh 4.3 and PfGluPho inh -4.5.
Screening C[C@]12CC[C@@H]3c4ccc(O)c(O)c4CC[C@H]3[C@@H]1CC[C@@H]2O returned G6PDH CS 34.4, Diaphorase inh 69.8*, HKDC1 inh 1.4, PfGluPho inh 99.7*, PfGluPho conf 93.2*, Diaph ctr 10uM 8.4 and Diaphorase 30uM 22.7.
COc1ccc2c(c1O)-c1c(OC)c(OC)cc3c1[C@H](C2)N(C)CC3 was read as HKDC1 inh 1.4 and PfGluPho inh -7.0.
For CCCN1CCc2cccc3c2[C@H]1Cc1ccc(O)c(O)c1-3 the results were HKDC1 inh 1.5, PfGluPho inh 86.2*, PfGluPho conf 82.4*, Diaph ctr 10uM 28.1 and Diaphorase 30uM 10.7.
For c1ccc(-c2nc(N3CCOCC3)s[n+]2-c2ccccc2)cc1 the results were G6PDH CS -1.1, Diaphorase inh 5.5, HKDC1 inh -12.1, PfGluPho inh 59.1*, PfGluPho conf 72.8*, Diaph ctr 10uM -23.7 and Diaphorase 30uM -24.9.
For CN(C)c1ccc(C=C2C(=O)NC(=S)NC2=O)cc1 the results were HKDC1 inh -4.2, PfGluPho inh 68.8* and PfGluPho conf 41.0.
`COc1ccc2c(c1)C(NC(C)=O)CCc1cc(OC)c(OC)c(OC)c1-2` (stereo not given) gave HKDC1 inh -0.7 and PfGluPho inh -8.2.
Screening CCS(=O)(=O)Nc1cccc(C(=C2CCCCC2)c2cnc[nH]2)c1 returned HKDC1 inh -1.7 and PfGluPho inh -10.8.
CN=C1CN(O)C(c2ccccc2)c2cc(Cl)ccc2N1 (stereo not given) was read as HKDC1 inh -7.3 and PfGluPho inh -11.7.
For CCC(COC(=O)NC)NC(=O)Oc1cccc(C)c1 (stereo not given) the results were G6PDH CS 6.4, Diaphorase inh 8.8, HKDC1 inh 0.0 and PfGluPho inh -24.1.
For CCn1c(C)c(C(=O)Nc2ccc(OC)cc2)c2cc(OC)ccc21 the results were HKDC1 inh -0.3, PfGluPho inh 66.3* and PfGluPho conf 25.5.
For CC1=NN=C(c2ccc(N)cc2)c2cc3c(cc2C1)OCO3 the results were HKDC1 inh 14.5, PfGluPho inh 44.2 and PfGluPho conf 9.3.
For O=C1NC(=S)NC(=O)C1Cc1ccccc1O the results were HKDC1 inh -4.4 and PfGluPho inh -11.6.
